Measured values reported in ChEMBL document CHEMBL5030505, “Assessment of NR4A Ligands That Directly Bind and Modulate the Orphan Nuclear Receptor Nurr1” (J Med Chem, 2020).

Columns and labels:
Format in all cases: cell-based
[1] = target: Nuclear receptor subfamily 4 group A member 2 (Homo sapiens) (UniProt P43354); experiment: Modulation of full length human Nurr1 expressed in SKNBE(2) cells co-transfected with RXRalpha and luciferase reporter plasmid harboring NurRE response element assessed as increase in luciferase activity incubated for 18 hrs by luciferase reporter-gene assay; details: SKNBE2, filed as modulator
Chain of Nuclear receptor subfamily 4 group A member 2 (Homo sapiens) (P43354 whole entry): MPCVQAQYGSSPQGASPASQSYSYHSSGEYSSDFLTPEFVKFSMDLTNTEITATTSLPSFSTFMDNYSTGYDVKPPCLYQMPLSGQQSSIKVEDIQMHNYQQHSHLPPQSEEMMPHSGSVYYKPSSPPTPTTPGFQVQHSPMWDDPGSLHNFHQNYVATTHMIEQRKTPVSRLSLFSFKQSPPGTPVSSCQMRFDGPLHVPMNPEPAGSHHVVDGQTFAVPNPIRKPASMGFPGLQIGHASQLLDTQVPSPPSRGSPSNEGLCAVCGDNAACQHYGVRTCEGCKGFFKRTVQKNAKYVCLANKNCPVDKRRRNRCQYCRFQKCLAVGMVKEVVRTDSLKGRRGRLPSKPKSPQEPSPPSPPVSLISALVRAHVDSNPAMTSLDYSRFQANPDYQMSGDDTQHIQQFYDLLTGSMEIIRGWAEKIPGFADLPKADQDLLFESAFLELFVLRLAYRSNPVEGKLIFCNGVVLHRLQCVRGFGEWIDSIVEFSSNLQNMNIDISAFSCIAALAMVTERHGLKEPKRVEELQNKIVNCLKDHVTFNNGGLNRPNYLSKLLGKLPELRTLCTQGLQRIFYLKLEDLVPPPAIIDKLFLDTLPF
Summary of the method: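 SK-N-BE(2)-C cells were kept in 1:1 EMEM/F12 with 10% FBS at 37°C and 5% CO2. They were cotransfected with full-length Nurr1 (1 μg), full-length RXRα (1 μg) and 3xNBRE- or 3xNurRE-luc reporter (6 μg) for 18 h, replated at 10,000 cells/well for 4 h, and then treated with ligand or vehicle in quadruplicate for 18 h. The readout was luciferase luminescence as fold over vehicle, reported as mean ± s.e.m. (n=4) from 2 independent experiments, one-way ANOVA.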

[2] = target: Nuclear receptor subfamily 4 group A member 2 (Homo sapiens) (UniProt P43354); experiment: Modulation of full length human Nurr1 expressed in SKNBE(2) cells co-transfected with luciferase reporter plasmid harboring NurRE response element assessed as increase in luciferase activity incubated for 18 hrs by luciferase reporter-gene assay; details: SKNBE2, filed as modulator
Summary of the method: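 Transfection of SK-N-BE(2)-C cells (1:1 EMEM/F12, 10% FBS, 37°C, 5% CO2) used full-length Nurr1 alone (2 μg, no RXRα) with 3xNBRE- or 3xNurRE-luciferase reporter (6 μg) for 18 h. Cells were replated at 10,000/well for 4 h, then exposed to ligand or vehicle in quadruplicate for 18 h. Luminescence was expressed as fold over vehicle, as mean ± s.e.m. (n=4) from 2 independent experiments, one-way ANOVA against vehicle.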

[3] = target: Nuclear receptor subfamily 4 group A member 2 (Homo sapiens) (UniProt P43354); experiment: Modulation of full length human Nurr1 expressed in PC12 cells co-transfected with RXRalpha and luciferase reporter plasmid harboring NurRE response element assessed as increase in luciferase activity incubated for 18 hrs by luciferase reporter-gene assay; details: PC-12, filed as modulator
Summary of the method: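 PC12 cells were grown at 37°C and 5% CO2 in […] medium with 15% horse serum and 2.5% FBS. They were transfected with full-length Nurr1 (1 μg) plus full-length RXRα (1 μg) and 3xNBRE- or 3xNurRE-luciferase reporter (6 μg) for 18 h, then replated at 10,000 cells/well for 4 h. Ligand or vehicle (water, ethanol or DMSO) was added in quadruplicate for 18 h. Luminescence was read as fold change over vehicle. Results are mean ± s.e.m., n=4, from 2 independent experiments, analysed by one-way ANOVA against vehicle.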

[4] = target: Nuclear receptor subfamily 4 group A member 2 (Homo sapiens) (UniProt P43354); experiment: Modulation of full length human Nurr1 expressed in PC12 cells co-transfected with luciferase reporter plasmid harboring NurRE response element assessed as increase in luciferase activity incubated for 18 hrs by luciferase reporter-gene assay; details: PC-12, filed as modulator
Summary of the method: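 Here PC12 cells (FK-12 medium, 15% horse serum, 2.5% FBS, 37°C, 5% CO2) received full-length Nurr1 (2 μg) without RXRα, plus 3xNBRE- or 3xNurRE-luciferase reporter (6 μg), for 18 h. Cells were replated at 10,000/well for 4 h, then treated with ligand or vehicle in quadruplicate for 18 h. Luciferase luminescence was normalized to vehicle-treated cells. Results are mean ± s.e.m. (n=4) from 2 independent experiments, with one-way ANOVA against vehicle.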

[5] = target: Nuclear receptor subfamily 4 group A member 2 (Homo sapiens) (UniProt P43354); experiment: Modulation of full length human Nurr1 expressed in HEK293T cells co-transfected with luciferase reporter plasmid harboring NurRE response element assessed as increase in luciferase activity incubated for 18 hrs by luciferase reporter-gene assay; details: filed as modulator
Summary of the method: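 Full-length Nurr1 plasmid, alone (2 μg) or 1 μg plus full-length RXRα (1 μg), cotransfected with 3xNBRE- or 3xNurRE-luciferase reporter (6 μg) using Lipofectamine 2000, 18 h. Cells replated at 10,000/well for 4 h. Four ligand concentrations, or vehicle (water, ethanol or DMSO), added in quadruplicate for 18 h. Luciferase read. Fold change vs vehicle, mean ± s.e.m., one-way ANOVA vs vehicle.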

[6] = target: Nuclear receptor subfamily 4 group A member 3 (Homo sapiens) (UniProt Q92570); experiment: Modulation of full length human NOR1 expressed in SK-N-BE(2) cells co-transfected with RXRalpha and luciferase reporter plasmid harboring NBRE response element assessed as increase in luciferase activity incubated for 18 by luciferase reporter gene assay; details: SKNBE2, filed as modulator, time 18.0 hrs
Chain of Nuclear receptor subfamily 4 group A member 3 (Homo sapiens) (Q92570 whole entry): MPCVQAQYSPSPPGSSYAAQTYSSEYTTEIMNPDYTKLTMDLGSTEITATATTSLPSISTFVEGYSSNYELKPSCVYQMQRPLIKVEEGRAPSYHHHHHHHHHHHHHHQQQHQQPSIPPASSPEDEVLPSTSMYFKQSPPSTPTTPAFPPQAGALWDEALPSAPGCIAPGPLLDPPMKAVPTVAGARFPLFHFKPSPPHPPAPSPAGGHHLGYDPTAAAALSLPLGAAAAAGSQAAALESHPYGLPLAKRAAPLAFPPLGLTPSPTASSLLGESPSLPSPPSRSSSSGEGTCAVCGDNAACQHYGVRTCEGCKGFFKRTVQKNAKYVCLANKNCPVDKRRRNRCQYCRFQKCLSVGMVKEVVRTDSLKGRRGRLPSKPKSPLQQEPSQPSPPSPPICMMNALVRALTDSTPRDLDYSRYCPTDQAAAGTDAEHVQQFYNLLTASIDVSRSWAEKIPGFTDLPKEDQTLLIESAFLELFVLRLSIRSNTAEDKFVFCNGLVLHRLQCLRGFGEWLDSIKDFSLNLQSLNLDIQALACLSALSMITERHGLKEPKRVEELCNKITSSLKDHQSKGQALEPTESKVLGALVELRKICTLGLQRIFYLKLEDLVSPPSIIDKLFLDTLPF
Summary of the method: (§1)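 Cells seeded at 1.5 million per 10-cm dish. Next day they were transfected (Lipofectamine 2000) with full-length Nur77 or NOR-1 expression plasmid, either alone (2 μg) or 1 μg plus full-length RXRα (1 μg), and 3xNBRE- or 3xNurRE-luciferase reporter (6 μg), 18 h. Cells replated at 10,000/well, 4 h, then ligand dose response added in quadruplicate for 18 h. Luciferase luminescence read.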

[7] = target: Nuclear receptor subfamily 4 group A member 3 (Homo sapiens) (UniProt Q92570); experiment: Modulation of full length human NOR1 expressed in SK-N-BE(2) cells co-transfected with luciferase reporter plasmid harboring NurRE response element assessed as increase in luciferase activity incubated for 18 by luciferase reporter gene assay; details: SKNBE2, filed as modulator, time 18.0 hrs; summary of the method: as §1
[8] = target: Nuclear receptor subfamily 4immunitygroup A member 1 (Homo sapiens) (UniProt P22736); experiment: Modulation of full length human Nur77 expressed in HEK293 cells co-transfected with luciferase reporter plasmid harboring NBRE response element assessed as increase in luciferase activity incubated for 18 hrs by luciferase reporter gene assay; details: filed as modulator; summary of the method: as §1
Chain of Nuclear receptor subfamily 4immunitygroup A member 1 (Homo sapiens) (P22736 whole entry): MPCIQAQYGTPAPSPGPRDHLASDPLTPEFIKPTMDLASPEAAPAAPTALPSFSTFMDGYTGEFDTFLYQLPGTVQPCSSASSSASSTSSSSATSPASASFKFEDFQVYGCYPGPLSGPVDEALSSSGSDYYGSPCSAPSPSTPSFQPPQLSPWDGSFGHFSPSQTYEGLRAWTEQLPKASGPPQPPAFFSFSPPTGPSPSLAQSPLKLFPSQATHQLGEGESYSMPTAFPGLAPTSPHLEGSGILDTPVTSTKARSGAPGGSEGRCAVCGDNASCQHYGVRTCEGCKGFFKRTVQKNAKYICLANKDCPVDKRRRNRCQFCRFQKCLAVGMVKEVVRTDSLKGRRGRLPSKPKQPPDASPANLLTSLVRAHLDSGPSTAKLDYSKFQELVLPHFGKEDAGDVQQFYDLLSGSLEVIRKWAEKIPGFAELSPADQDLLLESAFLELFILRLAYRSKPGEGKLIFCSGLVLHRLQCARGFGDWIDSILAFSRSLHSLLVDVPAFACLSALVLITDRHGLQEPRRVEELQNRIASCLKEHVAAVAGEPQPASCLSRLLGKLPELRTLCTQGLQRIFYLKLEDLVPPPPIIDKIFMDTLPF

[9] = target: Nuclear receptor subfamily 4immunitygroup A member 1 (Homo sapiens) (UniProt P22736); experiment: Modulation of full length human Nur77 expressed in HEK293 cells co-transfected with luciferase reporter plasmid harboring NurRE response element assessed as increase in luciferase activity incubated for 18 hrs by luciferase reporter gene assay; details: filed as modulator; summary of the method: as §1
[10] = target: Nuclear receptor subfamily 4immunitygroup A member 1 (Homo sapiens) (UniProt P22736); experiment: Modulation of full length human Nur77 expressed in SK-N-BE(2) cells co-transfected with RXRalpha and luciferase reporter plasmid harboring NurRE response element assessed as increase in luciferase activity incubated for 18 by luciferase reporter gene assay; details: SKNBE2, filed as modulator, time 18.0 hrs; summary of the method: as §1
[11] = target: Nuclear receptor subfamily 4immunitygroup A member 1 (Homo sapiens) (UniProt P22736); experiment: Modulation of full length human Nur77 expressed in SK-N-BE(2) cells co-transfected with luciferase reporter plasmid harboring NurRE response element assessed as increase in luciferase activity incubated for 18 by luciferase reporter gene assay; details: SKNBE2, filed as modulator, time 18.0 hrs; summary of the method: as §1
[12] = target: Nuclear receptor subfamily 4immunitygroup A member 1 (Homo sapiens) (UniProt P22736); experiment: Modulation of full length human Nur77 expressed in PC12 cells co-transfected with luciferase reporter plasmid harboring NBRE response element assessed as increase in luciferase activity incubated for 18 by luciferase reporter gene assay; details: PC-12, filed as modulator, time 18.0 hrs; summary of the method: as §1
[13] = target: Nuclear receptor subfamily 4immunitygroup A member 1 (Homo sapiens) (UniProt P22736); experiment: Modulation of full length human Nur77 expressed in PC12 cells co-transfected with luciferase reporter plasmid harboring NurRE response element assessed as increase in luciferase activity incubated for 18 by luciferase reporter gene assay; details: PC-12, filed as modulator, time 18.0 hrs; summary of the method: as §1
[14] = target: Nuclear receptor subfamily 4 group A member 3 (Homo sapiens) (UniProt Q92570); experiment: Modulation of full length human NOR1 expressed in PC12 cells co-transfected with luciferase reporter plasmid harboring NurRE response element assessed as increase in luciferase activity incubated for 18 by luciferase reporter gene assay; details: PC-12, filed as modulator, time 18.0 hrs
Summary of the method: (§2)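 Full-length NOR-1 plasmid was transfected via Lipofectamine 2000, either alone (2 μg) or at 1 μg with full-length RXRα (1 μg). It was paired with a 3xNBRE or 3xNurRE luciferase reporter (6 μg), 8 μg total DNA, for 18 h. Cells were replated at 10,000/well for 4 h, then given a full ligand dose response or vehicle in quadruplicate for 18 h. Luciferase was read; no EC50/IC50 was fitted.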

[15] = target: Nuclear receptor subfamily 4 group A member 3 (Homo sapiens) (UniProt Q92570); experiment: Modulation of full length human NOR1 expressed in PC12 cells co-transfected with RXRalpha and luciferase reporter plasmid harboring NurRE response element assessed as increase in luciferase activity incubated for 18 by luciferase reporter gene assay; details: PC-12, filed as modulator, time 18.0 hrs; summary of the method: as §2

Measured: Activity

CCN(CC)Cc1cc(Nc2ccnc3cc(Cl)ccc23)ccc1O [AMODIAQUINE]
active: [1] Dose-Dependent Effect | [2] Dose-Dependent Effect | [3] Dose-Dependent Effect | [4] Dose-Dependent Effect | [5] Dose-Dependent Effect | [6] Dose-Dependent Effect | [7] Dose-Dependent Effect | [8] Dose-Dependent Effect | [9] Dose-Dependent Effect | [10] Dose-Dependent Effect | [11] Dose-Dependent Effect | [12] Dose-Dependent Effect | [13] Dose-Dependent Effect | [14] Dose-Dependent Effect | [15] Dose-Dependent Effect

CCN(CC)CCCC(C)Nc1ccnc2cc(Cl)ccc12 (stereo not given) [CHLOROQUINE]
active: [1] Dose-Dependent Effect | [2] Dose-Dependent Effect | [3] Dose-Dependent Effect | [4] Dose-Dependent Effect | [5] Dose-Dependent Effect | [6] Dose-Dependent Effect | [7] Dose-Dependent Effect | [8] Dose-Dependent Effect | [9] Dose-Dependent Effect | [10] Dose-Dependent Effect | [11] Dose-Dependent Effect | [12] Dose-Dependent Effect | [13] Dose-Dependent Effect | [14] Dose-Dependent Effect | [15] Dose-Dependent Effect

CCCCCCCC(=O)c1c(O)cc(O)cc1CC(=O)OCC [CYTOSPORONE B]
active: [1] Dose-Dependent Effect | [2] Dose-Dependent Effect | [3] Dose-Dependent Effect | [4] Dose-Dependent Effect | [5] Dose-Dependent Effect | [6] Dose-Dependent Effect | [7] Dose-Dependent Effect | [8] Dose-Dependent Effect | [9] Dose-Dependent Effect | [10] Dose-Dependent Effect | [11] Dose-Dependent Effect | [12] Dose-Dependent Effect | [13] Dose-Dependent Effect | [14] Dose-Dependent Effect | [15] Dose-Dependent Effect
